# Rows were chosen to be rich in hits. Some 5.4% of all compounds tested hit in one or more screens of this group.
# EphB4 antag = EphB4-ephrin-B2 interaction antagonists, primary screen, biochemical, TNYL-RAW peptide probe, fluorescence polarization; Ephrin type-B receptor 4 (Homo sapiens), P54760; EphB4 LBD / TNYL-RAW-Alexa532 peptide; inhibition, % at 7 µM; 0.15% of 97,000 active;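 active means inhibition above the screen-wide mean inhibition plus 3 SD, cut at about 15% in these data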;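 further: 0% = DMSO wells and 100% = excess unlabeled TNYL-RAW peptide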
# Target sequence (P54760 whole entry, looked up, the tested form may be a part): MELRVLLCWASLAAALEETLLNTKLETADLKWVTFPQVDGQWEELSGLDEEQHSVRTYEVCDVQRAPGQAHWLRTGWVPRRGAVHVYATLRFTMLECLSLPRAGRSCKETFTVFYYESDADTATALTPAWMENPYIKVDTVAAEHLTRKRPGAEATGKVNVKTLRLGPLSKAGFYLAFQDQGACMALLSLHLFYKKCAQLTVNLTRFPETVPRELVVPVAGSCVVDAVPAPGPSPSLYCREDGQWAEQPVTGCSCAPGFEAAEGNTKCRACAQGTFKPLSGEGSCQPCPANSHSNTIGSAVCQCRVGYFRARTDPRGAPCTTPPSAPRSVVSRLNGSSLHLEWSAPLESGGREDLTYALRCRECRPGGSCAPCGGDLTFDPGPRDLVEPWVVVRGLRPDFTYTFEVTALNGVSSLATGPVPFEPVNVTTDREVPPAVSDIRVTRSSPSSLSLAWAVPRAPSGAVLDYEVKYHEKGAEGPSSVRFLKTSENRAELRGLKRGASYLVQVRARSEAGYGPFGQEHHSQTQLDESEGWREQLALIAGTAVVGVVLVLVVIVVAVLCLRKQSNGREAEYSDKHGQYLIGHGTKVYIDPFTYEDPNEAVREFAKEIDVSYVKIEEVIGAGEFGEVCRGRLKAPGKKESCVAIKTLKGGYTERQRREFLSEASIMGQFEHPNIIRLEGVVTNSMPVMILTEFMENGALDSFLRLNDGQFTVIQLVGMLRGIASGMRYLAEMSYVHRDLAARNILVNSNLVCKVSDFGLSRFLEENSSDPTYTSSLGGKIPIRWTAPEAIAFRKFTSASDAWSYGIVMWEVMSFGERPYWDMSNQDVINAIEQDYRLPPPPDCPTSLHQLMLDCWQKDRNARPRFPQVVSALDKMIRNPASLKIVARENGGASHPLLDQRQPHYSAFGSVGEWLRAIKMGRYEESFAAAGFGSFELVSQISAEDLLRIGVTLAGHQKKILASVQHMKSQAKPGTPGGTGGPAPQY
# hDAT+cocaine = changed hDAT dopamine uptake under cocaine IC80, either direction, primary screen, cocaine antagonist project, cell-based, LLC-PK1 hDAT, [14C]-dopamine uptake, MLSMR; Sodium-dependent dopamine transporter (Homo sapiens), Q01959; LLC-PK1 hDAT cells, [14C]-dopamine uptake with cocaine IC80; actives deviate in either direction; B-score at 10 µM; 1.3% of 110,000 active;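 active means Z score or B-score, a plate-position-corrected score, falls beyond the plate's 99.7% confidence bounds, in either direction; inactive means both scores lie inside the 99.7% bounds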;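 further: scored against the spread of the other compound wells on the same plate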
# Cav32 inh = Cav3.2 calcium influx blockers – cell-based, Fluo-4 calcium fluorescence, FDSS, MLSMR library, primary screen. Cav3.2-expressing cells; active compounds read low. B-score at 10 µM. AID 449739, 2010. 4% of 100,000 active. Voltage-dependent T-type calcium channel subunit alpha-1H (Homo sapiens), O95180;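 active means single-dose well whose peak fluorescence ratio is a statistical outlier from its plate by either plate-standardised score or position-corrected B-score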
# Rev-RRE block = HIV-1 Rev-RRE binding inhibitors, primary screen, biochemical, FRET, protein-RNA interaction | P05866 | inhibition, % at 8 µM | Rev peptide-RRE RNA binding | 0.79% of 97,000 active;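 active means inhibition above the screen-wide mean plus 3 SD, cut at about 35% in these data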;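 further: 0% = median DMSO wells and 100% = median Neomycin B control wells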
#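 Probe or stimulus: fluorescein-Rev peptide as binding partner; assay system: Cy5-tagged RRE RNA duplex with fluorescein-tagged Rev peptide; timing: 5 min compound–RNA preincubation, then 15 min with peptide, 25 °C; medium: HEPES pH 7.5 buffer with KCl, MgCl2, NaCl and EDTA; signal: fluorescein-to-Cy5 FRET, 480 nm excitation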
# Numbers without * were called inactive; . = no result given; [ ] = dose if it differs, or a comment.
SMILES,EphB4 antag,hDAT+cocaine,Cav32 inh,Rev-RRE block
O=C(COc1cccc2ccccc12)NNC(=O)c1cccs1,5.4,.,.,3.8
CCOC(=O)N1CCN(C(=O)c2ccc(CN(c3ccccc3)S(C)(=O)=O)cc2)CC1,-6.8,0.0928,1.09,-4.3
CCCCn1cc(C(=O)c2cc(Br)ccc2O)cc(C#N)c1=O,1.1,0.525,.,7.1
Cc1nc2cc(CC(=O)O)ccc2o1,-1.9,-0.973,0.826,4.5
CC[C@@H]1CC=C[C@H]2[C@H]1C(=O)N(Cc1ccccc1)[C@H]2c1ccc2ccccc2c1,.,-0.887,-2.58,.
COc1ccc(-c2noc(CCC(N)=O)n2)cc1OC,7.2,-0.892,0.828,10.2
Cc1ccc(S(=O)(=O)Oc2ccccc2/C=N/NC(=O)c2c(Cl)cnn2C)cc1,1.7,1.65,-8.87*,15.0
COC(=O)CSc1nc(SCc2ccccc2Cl)nc2c1CCCC2,-10.9,0.987,-4.99*,8.0
O=[N+]([O-])c1ccc2c(c1)C(N1CCOCC1)/C(=C/COc1ccc(F)cc1)O2 (stereo unspecified),-2.9,1.9,-7.26*,10.9
Cc1ccc(NC(=O)C2(NC(=O)c3cccc(N4C(=O)CSC4c4ccccc4)c3)CCCCC2)cc1 (stereo unspecified),6.0,0.628,-6.93*,4.2
CN(C)c1ccc(/C=c2\sc3n(c2=O)CCCN=3)cc1,-1.3,-0.621,-3.76,36.5*
CCC(CO)N=CC1=C(O)C(C(=O)c2ccccc2)CCC1=O (stereo unspecified),6.0,-0.114,-0.038,3.1
COC(=O)c1c(=O)n(O)c2ccc(OC)cc2[n+]1[O-],9.0,-1.25,-2.77,41.4*
Cc1ccc(C)c(N2CCN(C(=O)c3ccc(Cn4c(=O)[nH]c5ccccc5c4=O)cc3)CC2)c1,-2.6,1.25,-5.93*,-2.5
COCCn1c(SCC(=O)Nc2ccc(Cl)c(S(=O)(=O)N(C)C)c2)nc2ccccc21,2.2,0.638,-6.22*,9.9
Cc1cc(C(F)(F)F)n(-c2nc(C(=O)Nc3ccccc3Oc3ccccc3)cs2)n1,-1.1,-1.15,-4.37*,11.1
CC(C)(C)NC(=S)NCc1cccnc1,-6.8,-0.568,1.49,6.8
CC(Sc1nnc(Cc2cccs2)n1C1CCCCC1)C(=O)NCc1ccco1 (stereo unspecified),-2.7,0.825,-0.8,-4.2
CCOC(=O)C1=C(SCC(=O)Nc2ccccc2)NC(=O)C(C#N)C12CCCCC2 (stereo unspecified),1.1,1.18,-4.13*,10.3
COc1ccc(C2C(C#N)=C3NC(=O)c4c(sc5c4CCCCC5)N3C3=C2C(=O)CC(C)(C)C3)cc1 (stereo unspecified),-3.1,2.33*,-2.19,19.0
O=C1CC(N2CCN(c3ccccn3)CC2)C(=O)N1CC(c1ccccc1)c1ccccc1 (stereo unspecified),4.4,0.966,-6.29*,9.3
CC1=C(C(=O)OC(C)C)C(c2cccc(F)c2)N2C(=O)C(C)SC2=N1 (stereo unspecified),-10.0,0.452,-2.28,-5.2
Cc1ccc(S(=O)(=O)CC(=O)N(C)C)cc1,5.3,0.00217,.,11.0
CCOC(=O)c1cnc(SC)nc1Sc1ccccc1,-0.3,1.22,-0.463,17.7
O=[N+]([O-])c1ccc(OC/C=C2\Oc3ccc([N+](=O)[O-])cc3C2N2CCOCC2)cc1 (stereo unspecified),3.3,1.07,-2.15,9.2
SMILES,EphB4 antag,hDAT+cocaine,Cav32 inh,Rev-RRE block
CC1CCN(c2ccc(/C=N/n3nnnc3N)cc2[N+](=O)[O-])CC1,4.4,-0.0121,0.438,17.9
CCc1ccccc1N(C(=O)c1cccs1)C1C=CS(=O)(=O)C1 (stereo unspecified),-2.6,-1.61,0.813,1.7
O=C1COc2ccc(C(=O)CSc3nnnn3-c3ccccc3)cc2N1,0.3,0.0515,-0.594,-3.4
O=C(Nc1ccc2c(c1)OCCO2)c1cc2sccc2n1Cc1ccccc1,-4.5,1.37,-5.58*,3.3
C=CCc1ccc(OCCOc2cccc3ccc(C)nc23)c(OC)c1,-4.8,0.672,-2.09,8.9
CC1(c2nnc(-c3ccncc3)o2)CC(c2ccc(F)cc2)=NO1 (stereo unspecified),.,-2.33*,0.756,.
Cc1ccc(-c2nnc(COc3cccc(-n4cnnn4)c3)o2)cc1,7.1,-10.6*,.,2.5
O=C1NC2(CCCC2)N=C1c1ccc(F)cc1,-1.9,-7.96*,-0.278,6.8

# Bioassay records: PubChem, several laboratories
